The source of these data is ChEMBL document CHEMBL4334460, “Madecassic Acid Derivatives as Potential Anticancer Agents: Synthesis and Cytotoxic Evaluation” (2019).

Where only a bound is given, the exact number is not on record here.

Assay [1] in a line: Selectivity ratio of GI50 for human NCI-H226 cells to GI50 for human NCI-H460 cells. In kind it is functional.
The next assay has as its system SK-MEL-5. As to the kind of experiment: Antiproliferative activity against human SK-MEL-5 cells assessed as growth inhibition after 48 hrs by sulforhodamine B assay. Type of assay: functional. Conditions: SK-MEL-5, 48 h. For orientation: Sulforhodamine B stains cellular protein and so reports cell mass.
The subject of assay [2] is COLO 205. Briefly: Induction of cell cycle arrest in human COLO205 cells assessed as cell population at G2/M phase at 20 uM after 48 hrs by PI/RNase staining based flow cytometry (reference value: 18.6%). In kind it is functional. In short, it runs like this:
(§1)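 COLO 205 cells grown at 37 °C, 5% CO2 in RPMI with 10% FBS and penicillin/streptomycin. Treated 48 h with 10 or 20 μM compound or DMSO vehicle. Cells trypsinized, fixed in ethanol 15 min on ice, stained with PI/RNase solution 40 min at 37 °C, then analysed by imaging cytometry. % cells per phase given as mean ± SD of three independent experiments.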
For orientation: In flow cytometry, cells or beads pass a laser one at a time.

The nature of assay [3]: Selectivity ratio of GI50 for human RXF 393 cells to GI50 for human CAKi1 cells. Type of assay: functional.
Assay [4] deals with COLO 205. Briefly: Induction of cell cycle arrest in human COLO205 cells assessed as cell population at G2/M phase at 10 uM after 48 hrs by PI/RNase staining based flow cytometry (reference value: 18.6%). In kind it is functional. In short, it runs like this:
as §1

Assay [5] deals with COLO 205. As to the kind of experiment: Induction of cell cycle arrest in human COLO205 cells assessed as cell population at S phase at 10 uM after 48 hrs by PI/RNase staining based flow cytometry (reference value: 16.3%). Type of assay: functional. In short, it runs like this: as §1
Assay [6] has as its system COLO 205. Briefly: Antiproliferative activity against human COLO205 cells assessed as growth inhibition after 48 hrs by sulforhodamine B assay. In kind it is functional. The note with it: COLO 205, 48 h.
Assay [7] in a line: Selectivity ratio of GI50 for human NCI-H226 cells to GI50 for human NCI-H23 cells. In kind it is functional.
A further assay relates to HCT-15. Briefly: Antiproliferative activity against human HCT15 cells assessed as growth inhibition after 48 hrs by sulforhodamine B assay. Type of assay: functional. Conditions: HCT-15, 48 h.
Assay [8] in a line: Selectivity ratio of GI50 for human Hs 578T cells to GI50 for human MCF7 cells. In kind it is functional.
A further assay concerns UO-31. As to the kind of experiment: Antiproliferative activity against human UO31 cells assessed as growth inhibition after 48 hrs by sulforhodamine B assay. Conditions: UO-31, 48 h. In kind it is functional. In a few lines: (§2)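 NCI-60 five-dose follow-up, run only when the one-dose screen indicated activity. Doses 100 μM down to 0.01 μM in log steps (0.01, 0.1, 1, 10, 100 μM). 48 h incubation with sulforhodamine B read-out. A time-zero cell control allowed calculation of GI50 from % growth vs concentration dose–response curves.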

The test system of assay [9] is UACC-257. As to the kind of experiment: Antiproliferative activity against human UACC257 cells assessed as growth inhibition after 48 hrs by sulforhodamine B assay. In kind it is functional. Conditions: UACC-257, 48 h. In a few lines: as §2
Assay [10] in a line: Selectivity ratio of GI50 for human Hs 578T cells to GI50 for human T47D cells. Type of assay: functional.
For assay [11], the system named is CCRF-CEM. As to the kind of experiment: Antiproliferative activity against human CCRF-CEM cells assessed as growth inhibition after 48 hrs by sulforhodamine B assay. The note with it: pooled result: one value given for 58 cell lines, strains, targets or settings. In kind it is functional.
Assay [12] is described as follows: Selectivity ratio of GI50 for human OVCAR5 cells to GI50 for human OVCAR4 cells. Type of assay: functional.
Assay [13] deals with COLO 205. As to the kind of experiment: Induction of cell cycle arrest in human COLO205 cells assessed as cell population at S phase at 20 uM after 48 hrs by PI/RNase staining based flow cytometry (reference value: 16.3%). Type of assay: functional. In short, it runs like this:
as §1

The subject of assay [14] is CCRF-CEM. Briefly: Antiproliferative activity against human CCRF-CEM cells assessed as cell growth at 10 uM after 48 hrs by sulforhodamine B assay relative to control. In kind it is functional. Conditions: pooled result: one value given for 60 cell lines, strains, targets or settings, read-out: Activity. In a few lines: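 NCI-60 one-dose screen: cells exposed to test compound at a single 10 μM concentration, viability after 48 h read by sulforhodamine B staining; value is growth percent versus negative control, with a time-zero cell control used to determine total cell growth.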

In assay [15] the test system is COLO 205. Briefly: Induction of mitochondrial dysfunction in human COLO205 cells assessed as reduction in mitochondrial membrane potential by measuring shift in red to green fluorescence after 48 hrs by JC-1 staining based inverted microscopic analysis. Type of assay: functional, cell-based. In a few lines: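 COLO 205 cells (5 × 10^5) grown on coverslips overnight, then treated 48 h with 10 or 20 μM compound or DMSO. Fresh medium with 4 μg/mL JC-1 added for 30 min at 37 °C. Cells washed twice and imaged immediately by inverted fluorescence microscopy (40× objective) at room temperature, scoring red aggregate vs green monomer fluorescence.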

Assay [16] in a line: Selectivity ratio of GI50 for human Hs 578T cells to GI50 for human MDA-MB-468 cells. In kind it is functional.
In assay [17] the test system is COLO 205. Briefly: Induction of cell cycle arrest in human COLO205 cells assessed as cell population at G0/G1 phase at 20 uM after 48 hrs by PI/RNase staining based flow cytometry (reference value: 63.8%). Type of assay: functional. In a few lines: as §1
The subject of assay [18] is UACC-257. Briefly: Antiproliferative activity against human UACC257 cells assessed as reduction in cell viability after 48 hrs by SRB assay. In kind it is functional. The note with it: UACC-257, 48 h, read-out: LC50 (the source's name). In a few lines:
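NCI-60 five-dose testing at 100, 10, 1, 0.1 and 0.01 μM (log dilutions). After 48 h incubation, viability was read by sulforhodamine B staining. A time-zero cell control gave total growth per cell line. GI50, TGI and LC50 were calculated from % growth versus concentration curves.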

Assay [19] relates to COLO 205. As to the kind of experiment: Induction of cell cycle arrest in human COLO205 cells assessed as cell population at G0/G1 phase at 10 uM after 48 hrs by PI/RNase staining based flow cytometry (reference value: 63.8%). Type of assay: functional. In short, it runs like this:
as §1

For the compound `COC(=O)[C@]12CC[C@@H](C)[C@H](C)[C@H]1C1=CC[C@@H]3[C@@]4(C)CC(=O)[C@H](OC(=O)c5ccco5)[C@@]5(C)COC(=C45)C[C@@]3(C)[C@]1(C)CC2`, the RatioGI50 in assay [1] is reported as >100; in assay [3], >50; in assay [7], >50; in assay [8] it was >100; in [10], >100; in assay [12] it was >50. Also, the RatioGI50 in [16] was >100. Besides, the TGI (usually the concentration giving total growth inhibition) in the assay on SK-MEL-5 was determined as 2600 nM; with COLO 205 [6], 3000 nM; with UACC-257 [9], 3000 nM. In addition, the Activity with COLO 205 [2] is 6.2%; in the assay on COLO 205 [4] it was 6.6%; in the assay with COLO 205 [5], 3.8%; in the assay with COLO 205 [13], 3.3%; with COLO 205 [15], “Dose-dependent effect”; in the assay on COLO 205 [17], 89.1%. Further, in the assay with COLO 205 [19], the Activity is recorded as 88.4%. In addition, the GI50 (commonly the concentration that inhibits growth by half) in the assay on HCT-15 was 500 nM; in the assay with UO-31 it was 1700 nM; in the assay with CCRF-CEM [11], 2300 nM. Besides, the growth at 10 µM in the assay with CCRF-CEM [14] was 27.2%. Further, the CC50 with UACC-257 [18] came out at 50.1 µM.
